From ChEMBL document CHEMBL4613248, “Twelfth-Position Deuteration of Nevirapine Reduces 12-Hydroxy-Nevirapine Formation and Nevirapine-Induced Hepatocyte Death” (J Med Chem, 2020) come the findings set out here.

Series [1] has as its system Hepatocyte. In words: Induction of change in Manf protein expression in C57BL/6J mouse primary hepatocytes at 400 uM incubated for 8 hrs by relative-quantitation label-free proteomics analysis relative to NVP. It is filed as cell-based. Put shortly: (§1)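 Fresh primary hepatocytes from male C57BL/6J mice aged 8–13 weeks, adhered overnight, then given fresh medium containing compound (400 μM), NVP (400 μM) or vehicle (0.2% DMSO) for 8 h. Lysate reduced (DTT) and alkylated (iodoacetamide), acetone-precipitated and digested with trypsin. Label-free Top10 nanoLC-MS with precursor ion area quantitation; unpaired t test P values, Cohen's d effect size.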

The next series concerns the target T1, Cytochrome P450 2B6 (Homo sapiens, UniProt P20813).
T1 sequence (P20813 whole entry): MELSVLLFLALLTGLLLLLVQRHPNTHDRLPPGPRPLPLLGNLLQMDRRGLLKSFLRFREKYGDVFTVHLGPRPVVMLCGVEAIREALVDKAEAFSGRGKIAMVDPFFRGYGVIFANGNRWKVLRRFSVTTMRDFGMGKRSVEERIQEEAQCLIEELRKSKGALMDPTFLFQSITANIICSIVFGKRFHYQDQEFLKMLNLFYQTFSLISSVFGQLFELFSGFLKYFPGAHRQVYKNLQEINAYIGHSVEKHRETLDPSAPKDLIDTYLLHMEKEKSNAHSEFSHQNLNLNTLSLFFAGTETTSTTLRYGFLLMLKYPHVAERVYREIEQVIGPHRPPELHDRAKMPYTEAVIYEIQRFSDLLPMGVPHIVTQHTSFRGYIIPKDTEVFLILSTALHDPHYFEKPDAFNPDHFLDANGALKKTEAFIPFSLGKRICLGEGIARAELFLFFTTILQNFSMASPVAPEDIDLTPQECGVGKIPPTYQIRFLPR
In words: Drug metabolism assessed as human CYP2B6-mediated formation of 3-OHNVP at 10 uM pre-incubated for 30 mins followed by addition of NADPH regenerating reagents by uHPLC-MS analysis. It is filed as ADME. The conditions noted are these: recombinant enzyme. Put shortly:
(§2)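 Insect-cell microsomes with single cDNA-expressed human P450 (100 nM) in 0.1 M potassium phosphate; 10 μM substrate prewarmed 5 min at 37 °C with NADPH-regenerating system, reaction started by adding microsomes; 30 min at 37 °C, 0.1% DMSO. Stopped, dried, reconstituted in methanol; triple-quadrupole SRM (12-OH 283.1→223.0, 2-OH 283.1→160.9, 3-OH 283.1→241.9), peak height; three replicates, mean ± SD.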

The subject of series [2] is Hepatocyte. In words: Induction of change in SARNP protein expression in human primary hepatocytes at 10 uM incubated for 48 hrs by relative-quantitation label-free proteomics analysis relative to NVP. Type of series: cell-based. Put shortly:
(§3)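 Cryoplateable pooled human hepatocytes (10 mixed-sex donors per pool; three pools), adhered overnight, then given fresh medium containing compound (10 μM), NVP (10 μM) or vehicle (0.1% DMSO) for 48 h. Lysate reduced (DTT) and alkylated (iodoacetamide), acetone-precipitated and digested with trypsin. Label-free Top10 nanoLC-MS with precursor ion area quantitation; unpaired t test P values, Cohen's d effect size.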

The test system of the next series is Cytochrome P450. Nature of the series: Drug metabolism in human liver microsomes assessed as Cytochrome P450-mediated formation of 3-OHNVP formation at 5 to 400 uM in presence of NADPH regenerating reagents by uHPLC-MS/MS analysis. Type of series: ADME. Put shortly:
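Pooled human liver microsomes (2.5 mg/mL) with NADPH-regenerating system, substrate 5–400 μM, 30 min at 37 °C, 0.1% DMSO (0.2% at 400 μM); 2- and 3-OH metabolites by uHPLC-MS/MS Orbitrap; three replicates, mean ± SD.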

Series [3] addresses T2, Cytochrome P450 3A4 (Homo sapiens, UniProt P08684). Nature of the series: Drug metabolism assessed as human CYP3A4-mediated formation of 2-OHNVP at 10 uM pre-incubated for 30 mins followed by addition of NADPH regenerating reagents by uHPLC-MS analysis. It is filed as ADME. To be noted: recombinant enzyme. Put shortly: as §2
Series [4] can be described thus: Drug metabolism in C57BL/6J mouse primary hepatocytes assessed as Cytochrome P450-mediated formation of 8-OHD3NVP at 10 uM incubated for 24 hrs by uHPLC-MS analysis. Type of series: ADME, cell-based. Put shortly:
(§4)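 Fresh hepatocytes from male C57BL/6J mice (8–13 weeks), adhered overnight, then 10 μM substrate or vehicle (0.1% DMSO) for 24 h. Medium extracted with acetonitrile (50% final), dried, reconstituted in methanol; uHPLC-Orbitrap targeted SIM plus PRM (monooxygenated metabolites) or high-resolution ions (O-glucuronides, 459.1510/462.1700 ±5 ppm); four experimental replicates.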

Series [5] has as its system Hepatocyte. Nature of the series: Induction of change in Actb protein expression in C57BL/6J mouse primary hepatocytes at 400 uM incubated for 8 hrs by relative-quantitation label-free proteomics analysis relative to NVP. It is filed as cell-based. Put shortly: as §1
For a further series, the target named is Cytochrome P450 2C19 (Homo sapiens, UniProt P33261). Nature of the series: Drug metabolism assessed as human CYP2C19-mediated formation of 12-OHNVP at 10 uM pre-incubated for 30 mins followed by addition of NADPH regenerating reagents by uHPLC-MS analysis. It is filed as ADME. The conditions noted are these: recombinant enzyme. Put shortly:
as §2

In another series the target is Cytochrome P450 2C9 (Homo sapiens, UniProt P11712). Nature of the series: Drug metabolism assessed as human CYP2C9-mediated formation of 12-OHNVP at 10 uM pre-incubated for 30 mins followed by addition of NADPH regenerating reagents by uHPLC-MS analysis. Type of series: ADME. The conditions noted are these: recombinant enzyme. Put shortly:
as §2

Series [6] concerns Hepatocyte. Nature of the series: Induction of change in Tf protein expression in C57BL/6J mouse primary hepatocytes at 400 uM incubated for 8 hrs by relative-quantitation label-free proteomics analysis relative to NVP. It is filed as cell-based. Put shortly:
as §1

Series [7] has as its target T2, Cytochrome P450 3A4. In words: Drug metabolism assessed as human CYP3A4-mediated formation of 12-OHNVP at 10 uM pre-incubated for 30 mins followed by addition of NADPH regenerating reagents by uHPLC-MS analysis. Type of series: ADME. The conditions noted are these: recombinant enzyme. Put shortly: as §2
A short description of series [8]: Drug metabolism in C57BL/6J mouse primary hepatocytes assessed as Cytochrome P450-mediated formation of 2-OHD3NVP at 10 uM incubated for 24 hrs by uHPLC-MS analysis. It is filed as ADME, cell-based. Put shortly:
as §4

Series [9] relates to Hepatocyte. In words: Induction of change in AKAP2 protein expression in human primary hepatocytes at 10 uM incubated for 48 hrs by relative-quantitation label-free proteomics analysis relative to NVP. It is filed as cell-based. Put shortly: as §3
Series [10] concerns Hepatocyte. Nature of the series: Induction of change in CYB5A protein expression in human primary hepatocytes at 10 uM incubated for 48 hrs by relative-quantitation label-free proteomics analysis relative to NVP. It is filed as cell-based. Put shortly:
as §3

T2 sequence (P08684 whole entry): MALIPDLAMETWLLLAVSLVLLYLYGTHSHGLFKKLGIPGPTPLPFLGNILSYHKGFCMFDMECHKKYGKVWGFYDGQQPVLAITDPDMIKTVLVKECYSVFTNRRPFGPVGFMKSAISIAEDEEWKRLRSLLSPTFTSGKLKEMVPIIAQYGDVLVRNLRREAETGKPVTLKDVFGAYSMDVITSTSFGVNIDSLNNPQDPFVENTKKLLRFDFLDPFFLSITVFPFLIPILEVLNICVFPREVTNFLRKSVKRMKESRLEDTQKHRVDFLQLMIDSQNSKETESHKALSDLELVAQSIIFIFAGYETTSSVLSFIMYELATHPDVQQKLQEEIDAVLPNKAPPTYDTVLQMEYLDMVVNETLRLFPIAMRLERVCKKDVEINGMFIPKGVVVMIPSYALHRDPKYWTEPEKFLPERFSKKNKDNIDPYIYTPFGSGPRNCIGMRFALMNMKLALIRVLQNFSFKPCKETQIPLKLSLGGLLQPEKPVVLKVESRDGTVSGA
Cytochrome P450 2C9, sequence (P11712 whole entry): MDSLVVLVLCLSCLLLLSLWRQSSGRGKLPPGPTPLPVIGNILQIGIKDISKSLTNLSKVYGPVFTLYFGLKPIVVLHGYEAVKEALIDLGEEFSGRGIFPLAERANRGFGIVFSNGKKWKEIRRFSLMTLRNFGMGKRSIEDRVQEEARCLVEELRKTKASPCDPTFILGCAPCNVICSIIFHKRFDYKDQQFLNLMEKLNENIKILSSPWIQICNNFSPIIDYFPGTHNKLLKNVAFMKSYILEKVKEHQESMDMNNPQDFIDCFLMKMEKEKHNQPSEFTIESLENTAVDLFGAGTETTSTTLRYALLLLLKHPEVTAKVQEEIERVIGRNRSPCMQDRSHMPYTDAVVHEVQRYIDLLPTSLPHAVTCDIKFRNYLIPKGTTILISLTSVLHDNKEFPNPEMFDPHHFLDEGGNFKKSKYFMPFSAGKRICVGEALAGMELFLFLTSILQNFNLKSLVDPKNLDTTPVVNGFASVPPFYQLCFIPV
Cytochrome P450 2C19, sequence (P33261 whole entry): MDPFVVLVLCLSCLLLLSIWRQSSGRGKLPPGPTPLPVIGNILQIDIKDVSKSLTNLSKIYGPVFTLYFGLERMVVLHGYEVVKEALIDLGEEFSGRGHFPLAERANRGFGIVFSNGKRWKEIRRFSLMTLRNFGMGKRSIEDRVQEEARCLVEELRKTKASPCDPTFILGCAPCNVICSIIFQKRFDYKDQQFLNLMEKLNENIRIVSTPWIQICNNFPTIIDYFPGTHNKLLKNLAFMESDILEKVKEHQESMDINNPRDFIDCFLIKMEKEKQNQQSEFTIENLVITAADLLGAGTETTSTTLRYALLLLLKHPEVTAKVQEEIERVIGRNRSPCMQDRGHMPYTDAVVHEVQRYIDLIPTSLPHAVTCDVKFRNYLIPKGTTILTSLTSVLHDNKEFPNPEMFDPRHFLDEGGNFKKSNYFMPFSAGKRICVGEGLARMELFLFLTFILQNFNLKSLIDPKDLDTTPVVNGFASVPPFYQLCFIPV

With `[2H]C([2H])([2H])c1ccnc2c1NC(=O)c1cccnc1N2C1CC1`, the “fold change (FC)” value is 1.3 with Hepatocyte [1]; -1.65 in the series with Hepatocyte [2]; 1.05 in the series on Hepatocyte [5]; -1.52 in the series with Hepatocyte [6]; -2.67 in the series with Hepatocyte [9]; -1.5 in the series on Hepatocyte [10]. The Drug metabolism result on Cytochrome P450 2B6 is given as “Metabolite_Detected”; with Cytochrome P450 it was “Metabolite_Detected”; on Cytochrome P450 3A4 [3], “Metabolite_Detected”; in [4] it was “Metabolite_Notdetected”; on Cytochrome P450 2C19, “Metabolite_Detected”; at Cytochrome P450 2C9, “Metabolite_Detected”. In addition, the Drug metabolism result (at Cytochrome P450 3A4 [7]; in series [8]) was “Metabolite_Detected” in each case.
